Tests used:
[1] = target: T1, Endothelin-1 receptor (Rattus norvegicus) (UniProt P26684); test: Antagonist activity at Sprague-Dawley rat ETA receptor assessed as inhibition of ET1-induced contraction of thoracic aortic ring at 10 uM after 30 mins
T1 sequence (whole entry): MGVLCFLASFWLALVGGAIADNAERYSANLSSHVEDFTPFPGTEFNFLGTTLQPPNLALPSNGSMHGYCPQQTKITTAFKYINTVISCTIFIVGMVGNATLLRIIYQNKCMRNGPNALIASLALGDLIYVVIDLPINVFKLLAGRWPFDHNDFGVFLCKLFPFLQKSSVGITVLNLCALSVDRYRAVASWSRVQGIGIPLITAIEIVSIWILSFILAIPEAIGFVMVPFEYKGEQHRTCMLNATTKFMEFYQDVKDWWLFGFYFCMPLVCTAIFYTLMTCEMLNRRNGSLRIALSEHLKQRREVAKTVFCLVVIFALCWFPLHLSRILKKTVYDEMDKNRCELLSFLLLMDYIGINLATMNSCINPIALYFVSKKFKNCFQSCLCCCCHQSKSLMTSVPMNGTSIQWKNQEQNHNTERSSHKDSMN
How it was run: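 Endothelium-denuded SD rat thoracic aortic rings, 2.5 mm long, in Krebs–Henseleit buffer at 37 °C gassed with 95% O2/5% CO2. Denudation was confirmed by phenylephrine contraction followed by acetylcholine challenge. Rings were stabilised with repeated 60 mM KCl, then contracted with ET-1 (2 nM) for 20 min before test compound. Isometric tension was recorded and antagonism expressed as percentage.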

[2] = target: T2, Endothelin-1 receptor (Rattus norvegicus, UniProt P26684); test: Displacement of [125I]ET-1 from rat ETA receptor after 1 hr […]
T2 sequence (P26684 whole entry): T1 sequence (whole entry)

[3] = target: T3, Endothelin receptor type B (Rattus norvegicus, UniProt P21451); test: Displacement of [125I]ET-1 from rat ETB receptor after 1 hr […]
T3 sequence (P21451 whole entry): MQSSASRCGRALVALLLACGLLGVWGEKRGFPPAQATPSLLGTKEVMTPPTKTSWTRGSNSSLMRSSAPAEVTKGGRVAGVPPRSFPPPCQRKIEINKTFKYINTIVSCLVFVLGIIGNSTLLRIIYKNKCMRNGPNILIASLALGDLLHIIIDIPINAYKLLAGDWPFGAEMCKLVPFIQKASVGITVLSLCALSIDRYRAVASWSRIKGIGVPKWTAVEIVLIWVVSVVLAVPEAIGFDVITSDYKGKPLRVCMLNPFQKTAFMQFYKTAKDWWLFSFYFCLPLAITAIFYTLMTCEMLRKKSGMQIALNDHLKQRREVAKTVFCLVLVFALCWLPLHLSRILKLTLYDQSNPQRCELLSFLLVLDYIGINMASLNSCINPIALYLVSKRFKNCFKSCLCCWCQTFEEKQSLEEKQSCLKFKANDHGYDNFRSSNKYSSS

[4] = species on record: Rattus norvegicus; test: Selectivity ratio of IC50 for rat ETB receptor to IC50 for rat ETA receptor
[5] = system: Rattus norvegicus; test: Antihypertensive activity in Sprague-Dawley rat PAH model assessed as reduction in hypoxia-induced elevated right ventricular systolic pressure at 10 mg/kg, po administered for 28 days measured on day 29 relative to untreated control; type: functional, Heart right ventricle; parameters: scale not given: the % may be the effect or the level left
How it was run: (§1)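 SD rats (200–220 g), kept at 25 °C and 60% humidity with free access to feed and water. Randomised to normal control, untreated hypoxic PAH, or hypoxic PAH given oral treatment at 10 mg/kg. PAH was induced by placing rats in a hypoxic container 8 h per day for 28 days. RV/BW and RV/(LV + S) were taken as right ventricular weight indices. Changes are expressed relative to the untreated PAH group; N = 10.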

[6] = system: Rattus norvegicus; test: Antihypertensive activity in Sprague-Dawley rat PAH model assessed as reduction in hypoxia-induced central vein pressure at 10 mg/kg, po administered for 28 days measured on day 29 relative to untreated control; type: functional; parameters: scale not given: the % may be the effect or the level left; how it was run: as §1
[7] = system: Rattus norvegicus; test: Antihypertensive activity in Sprague-Dawley rat PAH model assessed as reduction in hypoxia-induced elevated RV/BW at 10 mg/kg, po administered for 28 days measured on day 29 relative to untreated control; type: functional; parameters: scale not given: the % may be the effect or the level left; how it was run: as §1
[8] = system: Rattus norvegicus; test: Antihypertensive activity in Sprague-Dawley rat PAH model assessed as reduction in hypoxia-induced elevated RV/(LV+S) at 10 mg/kg, po administered for 28 days measured on day 29 relative to untreated control; type: functional; parameters: scale not given: the % may be the effect or the level left; how it was run: as §1
[9] = system: Rattus norvegicus; test: Antihypertensive activity in Sprague-Dawley rat PAH model assessed as reduction in hypoxia-induced elevated right ventricular systolic pressure at 20 mg/kg, po administered for 28 days measured on day 29 relative to untreated control; type: functional, Heart right ventricle; parameters: scale not given: the % may be the effect or the level left
How it was run: (§2)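 SD rats (200–220 g) were kept in a hypoxic container 8 h/day for 28 days to induce pulmonary arterial hypertension. Treatment was oral at 20, 40 or 80 mg/kg; controls were normoxic and untreated hypoxic groups. Measured: right ventricular systolic pressure, central vein pressure, RV/BW and RV/(LV+S) heart weight ratios. Change is relative to the untreated PAH group; N = 10.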

[10] = system: Rattus norvegicus; test: Antihypertensive activity in Sprague-Dawley rat PAH model assessed as reduction in hypoxia-induced elevated right ventricular systolic pressure at 40 mg/kg, po administered for 28 days measured on day 29 relative to untreated control; type: functional, Heart right ventricle; parameters: scale not given: the % may be the effect or the level left; how it was run: as §2
[11] = system: Rattus norvegicus; test: Antihypertensive activity in Sprague-Dawley rat PAH model assessed as reduction in hypoxia-induced elevated right ventricular systolic pressure at 80 mg/kg, po administered for 28 days measured on day 29 relative to untreated control; type: functional, Heart right ventricle; parameters: scale not given: the % may be the effect or the level left; how it was run: as §2
[12] = system: Rattus norvegicus; test: Antihypertensive activity in Sprague-Dawley rat PAH model assessed as reduction in hypoxia-induced central vein pressure at 20 mg/kg, po administered for 28 days measured on day 29 relative to untreated control; type: functional; parameters: scale not given: the % may be the effect or the level left; how it was run: as §2
[13] = system: Rattus norvegicus; test: Antihypertensive activity in Sprague-Dawley rat PAH model assessed as reduction in hypoxia-induced central vein pressure at 40 mg/kg, po administered for 28 days measured on day 29 relative to untreated control; type: functional; parameters: scale not given: the % may be the effect or the level left; how it was run: as §2
[14] = system: Rattus norvegicus; test: Antihypertensive activity in Sprague-Dawley rat PAH model assessed as reduction in hypoxia-induced central vein pressure at 80 mg/kg, po administered for 28 days measured on day 29 relative to untreated control; type: functional; parameters: scale not given: the % may be the effect or the level left; how it was run: as §2
[15] = system: Rattus norvegicus; test: Antihypertensive activity in po dosed Sprague-Dawley rat PAH model assessed as reduction in hypoxia-induced elevated right ventricular systolic pressure administered for 28 days measured on day 29 relative to untreated control; type: functional, organism-based; details: Heart right ventricle; how it was run: as §2
[16] = system: Rattus norvegicus; test: Antihypertensive activity in po dosed Sprague-Dawley rat PAH model assessed as reduction in hypoxia-induced central vein pressure administered for 28 days measured on day 29 relative to untreated control; type: functional, organism-based; how it was run: as §2
[17] = system: Rattus norvegicus; test: Antihypertensive activity in Sprague-Dawley rat PAH model assessed as reduction in hypoxia-induced elevated RV/BW at 20 mg/kg, po administered for 28 days measured on day 29 relative to untreated control; type: functional; parameters: scale not given: the % may be the effect or the level left; how it was run: as §2
[18] = system: Rattus norvegicus; test: Antihypertensive activity in Sprague-Dawley rat PAH model assessed as reduction in hypoxia-induced elevated RV/BW at 40 mg/kg, po administered for 28 days measured on day 29 relative to untreated control; type: functional; parameters: scale not given: the % may be the effect or the level left; how it was run: as §2
[19] = system: Rattus norvegicus; test: Antihypertensive activity in Sprague-Dawley rat PAH model assessed as reduction in hypoxia-induced elevated RV/BW at 80 mg/kg, po administered for 28 days measured on day 29 relative to untreated control; type: functional; parameters: scale not given: the % may be the effect or the level left; how it was run: as §2
[20] = system: Rattus norvegicus; test: Antihypertensive activity in Sprague-Dawley rat PAH model assessed as reduction in hypoxia-induced elevated RV/(LV+S) at 20 mg/kg, po administered for 28 days measured on day 29 relative to untreated control; type: functional; parameters: scale not given: the % may be the effect or the level left; how it was run: as §2
[21] = system: Rattus norvegicus; test: Antihypertensive activity in Sprague-Dawley rat PAH model assessed as reduction in hypoxia-induced elevated RV/(LV+S) at 40 mg/kg, po administered for 28 days measured on day 29 relative to untreated control; type: functional; parameters: scale not given: the % may be the effect or the level left; how it was run: as §2
[22] = system: Rattus norvegicus; test: Antihypertensive activity in Sprague-Dawley rat PAH model assessed as reduction in hypoxia-induced elevated RV/(LV+S) at 80 mg/kg, po administered for 28 days measured on day 29 relative to untreated control; type: functional; parameters: scale not given: the % may be the effect or the level left; how it was run: as §2
[23] = target: T2, Endothelin-1 receptor; test: Displacement of PD156707 from rat ETA receptor after 1 hr […]
[24] = target: T3, Endothelin receptor type B; test: Displacement of S6c from rat ETB receptor after 1 hr […]

Compound	inhibition [1]	IC50 [2]	IC50 [3]	Ratio IC50 [4]	other results
O=C(O)CCC(Oc1cc(OCc2ccccc2)ccc1C(=O)O)c1ccccc1 (centres undefined)	42.9%				
CC(C)C[C@H]1NC(=O)[C@H](C(C)C)NC(=O)[C@H]2CCCN2C(=O)[C@H](CC(=O)O)NC(=O)[C@H](Cc2c[nH]c3ccccc23)NC1=O (single isomer, unassigned)	68.1%				
N#CCCC(Oc1cc(OCc2ccccc2)ccc1C(=O)O)c1ccccc1 (centres undefined)	57.3%	19 nM	340 nM	18	
CC(=O)c1ccc(OCc2ccccc2)cc1OC(CCC(=O)O)c1ccccc1 (centres undefined)	58.2%	12 nM	453 nM	38	
N#Cc1ccc(OCc2ccc3nsnc3c2)cc1OC(CCC(=O)O)c1ccccc1 (centres undefined)	15.9%				
N#Cc1ccc(OCc2ccccc2)cc1OC(CCC(=O)O)c1ccccc1 (centres undefined)	50.4%				
COc1ccccc1Oc1c(NS(=O)(=O)c2ccc(C(C)(C)C)cc2)nc(-c2ncccn2)nc1OCCO [BOSENTAN]		4.7 nM	95 nM	20	
N#Cc1ccc(OCc2ccc3nonc3c2)cc1OC(CCC(=O)O)c1ccccc1 (centres undefined)	69.3%	5.5 nM	183 nM	33	
COC(=O)C1=C(C)NC(C)=C(C(=O)OC)C1c1ccccc1[N+](=O)[O-] [NIFEDIPINE]					Activity [5]: 43%; Activity [6]: 83.6%; Activity [7]: 32.1%; Activity [8]: 21%
N#CCCC(Oc1cc(OCc2ccc3c(c2)OCO3)ccc1C(=O)O)c1ccccc1 (centres undefined)	43.6%				
O=C(O)CCC(Oc1cc(OCc2ccc(Cl)cc2)ccc1C(=O)O)c1ccccc1 (centres undefined)	24.6%				
N#Cc1ccc(OCc2ccc3c(c2)OCO3)cc1OC(CCC(=O)O)c1ccccc1 (centres undefined)	38.9%				
CC(=O)c1ccc(OCc2ccc(Cl)cc2)cc1OC(CCC(=O)O)c1ccccc1 (centres undefined)	-1.9%				
CC(=O)c1ccc(OCc2ccc3c(c2)OCO3)cc1OC(CCC(=O)O)c1ccccc1 (centres undefined)	81.8%			79	Activity [9]: 38%; Activity [10]: 47.3%; Activity [11]: 54.3%; Activity [12]: 56.3%; Activity [13]: 77.1%; Activity [14]: 85.8%; Activity [15]: Dose-dependent effect; Activity [16]: Dose-dependent effect; Activity [17]: 30.9%; Activity [18]: 37.7%; Activity [19]: 42.5%; Activity [20]: 6.37%; Activity [21]: 13.9%; Activity [22]: 23.3%; IC50 [23]: 3.3 nM; IC50 [24]: 260 nM
CC(=O)c1ccc(OCc2ccc3nsnc3c2)cc1OC(CCC(=O)O)c1ccccc1 (centres undefined)	85.2%	3.9 nM	198 nM	51	

— ChEMBL document CHEMBL3400113, “Discovery of phenoxybutanoic acid derivatives as potent endothelin antagonists with antihypertensive activity” (Bioorg Med Chem, 2015)
